Fewer inactive variants are shown than the library holds.
B1: tRNA (parent)
chain: GUUCCGUUGGCGUAAUGGUAACGCGUCUCCCUCCUAAGGAGAAGACUGCGGGUUCGAGUCCCGUACGGAACG

Variants of: B1
Test: yeast fitness relative to wild type (ratio to wild type); higher = fitter; tRNA-Arg(CCU), competitive growth, 37 C, YPD
Procedure, shortened: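 For this measurement, the tRNA-Arg(CCU) gene was varied by chemical synthesis at a 3% per-site mutation rate across 69 sites, and each variant was placed at the native genomic locus in Saccharomyces cerevisiae. The pooled strains went through a 24-hour competition in YPD at 37°C in six parallel replicates, with amplicons from start and end populations read by 100-nucleotide paired-end sequencing. Darwinian fitness relative to wild type followed from the change in each genotype's frequency. Genotypes needed ≥ 100 starting reads, and estimates < 0.5 were set to 0.5.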

Variant	yeast fitness
GUUCCGUUGGCGUUAUGGUAACGCGUCUCCCUCCUAUGGAGAAGACUGCGGGUUCGAGUCCCGUAUGGAACG	≤ 0.5
GUUCCGUUGGCGUUAUGGUACCGCGUCUCCCUCCUCAGGAGAAGACUGAGGGUUCGAGUCCCGUAGGGAACG	≤ 0.5
GUUCCGUUGGCGUUAUGGUAACGCGUCUCCCUCCUAAGGAGAAGUCAGCGGGUUCGAGUCCCGUACGGAACG	≤ 0.5
GUUCCGUUGGCGUUAUGGUAACGCGUCUCCCUCCUAUGGAGAAGACUGCGGGUUCGAGUCCGGUACGGAUCG	≤ 0.5
GUUCCGUUGGCGUUAUGGUAACGCGUCUCCCUCCUAAGGAGCAGAAUGCGGGUUCGAGUCCCGUACGGAACG	≤ 0.5
GUUCCGUUGGCGUUAUGGUAACGCGUCUCCCUCCUUAAGAGAAGACUGCGGGUUCGAGUCCCGUACGGAACG	≤ 0.5
GUUCCGUUGGCGUUAUGGUAACGCGUCUCCCUCCUUAGGAGAAGACUGCGGGUUCGAGUCCCGUACGGAACG	0.531
GUUCCGUUGGCGUUAUGGUAACGCGUCUCCCUCCUCAGGAGAAGACUGCGGGUUCGAGUCCCGUACGGAACG	0.586
GUUCCGUUGGCGUUAUGGUAACGCGUCUCCCUCCUAUGGAGAAGACUGCGGGUUCGAGACCCGUACGGAACG	≤ 0.5
GUUCCGUUGGCGUUAUGGUAUCGCGUCUCCCGCCUAGGGAGAAGGCUGCGGGUUAGAGUCCCGUACGGAACG	≤ 0.5
GUUCCGUUGGCGUUAUGGUAACGCGUCUCCCUCCUAAGGAGAAGGCUGCGGGCUCGAGUCCCGUUCGGAACG	≤ 0.5
GUUCCGUUGGCGUUAUGGUAACGCGUCUCCCUCCUAAGGAGUAGACUGCGGGUUCGAGUCUCGUAUGGAACG	≤ 0.5
GUUCCGUUGGCGUUAUGGUAACGCGUCUCCCUCCUAAGGGGAAGACUGCGGGUUCGAGUCCGGUACGGAACG	≤ 0.5
GUUCCGUUGGCGUUAUGGUAACGCGUCUCCCUCCUAAGGAGAAGUCUGCGGGUUCGAGUCCCGUACGGAACG	0.572
GUUCCGUUGGCGUUAUGGUAACGCGUCUCCCUCCUAAGGAGAAGCCUGCGGGUUCGAGUCCCGUACGGAACG	0.653
GUUCCGUUGGCGUUAUGGUAGCGCGUCUCCCUCCUAAGGAGAAGACUGCGGGUUCGAAUCCCGUACGGAACG	≤ 0.5
GUUCCGUUGGCGUUAUGGUAGCGCGUCUCCCUCCUAAGCAGAAGGCUGCGGGUUCGAGUCCCGUACGGAACG	≤ 0.5
GUUCCGUUGGCGUUAUGGUAACGCGUCUCCCUCCUAGGGAGAACCCUGCAGGUUGGAGUCCCGUAAGGAACG	0.539
GUUCCGUUGGCGUUAUGGUAACGCGUCUCCCUCCUAAGGUGUAGACUGCGAGUUCGAGUCCCGUACGGAACG	0.62
GUUCCGUUGGCGUUAUGGUAACGCGUCUCCCUCCUACGGAGAAAACUGCGGGUUCGAGUCCCGUACGGAGCG	0.551
GUUCCGUUGGCGUUAUGGUACCGCGUCUCCCUCCUCAGGAGAAGACUGAGGGUUCGAGUCCCGUGGGGAACG	0.567
GUUCCGUUGGCGUUAUGGUAACGCGUCUCCCUCCUAAGGAGUAGACUGCGGGUUCGAGUCCCGUGCGGCACG	≤ 0.5
GUUCCGUUGGCGUUAUGGUAACGCGUCUCCCUCCUAAGGCGAAGACUGCGGGUUCGAGUCCCGUAAGGAACG	≤ 0.5
GUUCCGUUGGCGUUAUGGUAACGCGUCUCCCUCCUAAGGAGACGAUUGCGGGUUCGAGUCCCGUACGGAACG	≤ 0.5
GUUCCGUUGGCGUUAUGGUACUGCGUCUCCCUGCUAAGGAGAAGACUGCGGGUUCGUGUGCCGUACGCAACG	≤ 0.5

Variant	yeast fitness
GUUCCGUUGGCGUUAUGGUAACGCGUCUCCCUCCUAAGGAGAUGGCUGCGGGUUCGAGUCCCGUACGAAACG	≤ 0.5
GUUCCGUUGGCGUUAUGGUGACGCGUCUCCCUCCUAAGGAGAACACUGCGGGUUCGAGUCCCGUACGGAACG	≤ 0.5
GUUCCGUUGGCGUUAUGGUAUCGCGUCUCCUUCCUAAGGAGAUCACUGCGGGUUCGAGUCCCGUACGGAACG	≤ 0.5
GUUCCGUUGGCGUUAUGGUUACGCGUCUCCCUCCUAAGGAGAAGACUGCGGUUUCGAGUCCCGUACGGAACG	0.591
GUUCCGUUGGCGUUAUGGUAACGCGUCUCCCUCCUACGGAGAAGAUUGCGCGUUCGAGUCCCGUAGGGAACG	0.529
GUUCCGUUGGCGUUAUGGUUACGCGUCUCCCUCCUAAGGAGAAGACUGCGGGUUCGAGUCCCAUACGGAACG	≤ 0.5
GUUCCGUUGGCGUUAUGGUAGCGCGUCUCCCUCCUAAGGAGAAGACUGCGGGUUCGAGUCGCGUACGGAUCG	≤ 0.5
GUUCCGUUGGCGUUAUGGUAACGCGUCUCCCUCCUAAGGCGAAGACUGCGGGUUCGCGUUCCGUACGGAACG	≤ 0.5
GUUCCGUUGGCGUUAUGGUAACGCGUCUCCCUCCUAAGGAGAGGACUGCGGGUUCGCGUGACGUACGGAACG	≤ 0.5
GUUCCGUUGGCGUUAUGGUAACGCGUCUCCCUCCUUAGGAGAAGACUGCGGGUUCGAGUCCCGUACGGUACG	0.629
GUUCCGUUGGCGUUAUGGUUACGCGUCUCCCUCCUUAGGAGAAGACUGCGGGUUCGAGUCCCGUACGGAACG	0.568
GUUCCGUUGGCGUUAUGGUAACGCGUCUCCCUCCUAAGGAGAAGACUGCGGGUUCGUGUCCCGUACGGAACG	≤ 0.5
GUUCCGUUGGCGUUAUGGUAACGCGUCUCCCUCCUAAGGAGAAGACUGCGGGUUCGCGUCCCGUACGGAACG	≤ 0.5
GUUCCGUUGGCGUUAUGGUAGCGCGUCUCCCUCGUAAGGAGAAGACUGCGGGUUCGUGUCCCGUACGGUACG	0.655
GUUCCGUUGGCGUUAUGGUAACGCGUCUCCCUCCUAAGGAGCAGACUGCGGGUACGAGUCCCGUACCGUACG	≤ 0.5
GUUCCGUUGGCGUUAUGGUAACGCGUCUCCCUCCUACGGAGAAGACUGCGGGUUCGAGUCCAGUAAGGAACG	0.574
GUUCCGUUGGCGUUAUGGUAACGCGUCUCCCUCCUACGGAGAAGACUGCGGGUUCGAGUCCCGUACGGAACG	0.627
GUUCCGUUGGCGUUAUGGUAACGCGUCUCCCUCCUAGGGAGAAGACUGCGGGUUCGAGUCCCGUACGGAACG	0.6
GUUCCGUUGGCGUUAUGGUACCGCGUCUCCCUCCUAAGGAAAAGGCUGCGGGUUCGAGUCCCGUACGGAACG	≤ 0.5
GUUCCGUUGGCGUUAUGGUAACGCGUCUCCCUCCUAAGGUGAAGACUGCGGGUUCGAGUCCCGUACGGAACG	0.597
GUUCCGUUGGCGUUAUGGUAACGCGUCUCCCUCCUAAGGGGAAGACUGCGGGUUCGAGUCCCGUACGGAACG	0.707
GUUCCGUUGGCGUUAUGGUAACGCGUCUCCCUCCUACGGAGAAAACUGCGGGUUCGAGUCCCGUACGGAACG	0.757
GUUCCGUUGGCGUUAUGGUAUCGCGUCUCCCUCCUAAGGAGAAGACUGCGGGUUCGACUCCCGUACGGAACG	≤ 0.5
GUUCCGUUGGCGUUAUGGUAACGCGUCUCCCUCCUAAGGAGAGGACUGCGGGUUGGAGUCCCGUACGGAACG	≤ 0.5
GUUCCGUUGGCGUUAUGGUAUCGCGUCUCCCUCCUAAGGAGAAGACUGUGGGUUCGAGUCCCGUACCGAACG	≤ 0.5

Variant	yeast fitness
GUUCCGUUGGCGUUAUGGUAUCGCGUCUCCCUCCUAAGGAGAAGACUGCGGGUUCGAGUCCCGUACGGCACG	0.566
GUUCCGUUGGCGUUAUGGUAACGCGUCUCCCUCCUAAGGAGACGACUGCGGGUUCGAGUCCCGUUCGGAACG	≤ 0.5
GUUCCGUUGGCGUUAUGGUUACGCGUCUCCCUCCUAAGGAGAAGACUGCGGGUUCGAGUCCCGUACGGAACG	0.588
GUUCCGUUGGCGUUAUGGUAACGCGUCUCCCUCCUAAGGAGAUGGCUGCGGGUUCGAGUCCCGUACGGAACG	0.634
GUUCCGUUGGCGUUAUGGUAACGCGUCUCCCUCCUGAGGGGAAGACUGCGGGUUCGAGUCCCGUACGGAACG	≤ 0.5
GUUCCGUUGGCGUUAUGGUAACGCGUCUCCCUCCUUAAGAGAAGACUGCGGGUACGAGUCCCGUACGGAACG	0.536
GUUCCGUUGGCGUUAUGGUUACGCGUCUCCCUCCUAAGGAGAAGACUGCGGGUUCGAGUCCCGUAUAGAACG	≤ 0.5
GUUCCGUUGGCGUUAUGGUAACGCGUCUCCCUCCUAAGGAGAGGACUGUGGGUUCGAGUCCCGUACGGAACG	≤ 0.5
GUUCCGUUGGCGUUAUGGUAACGCGUCUCCCUCCUAAGGUGAAGACUGCGGGUUCGACUCCCGUACGGAACG	0.547
GUUCCGUUGGCGUUAUGGUAACGCGUCUCCCUCCUAAGGAGACGACUGCGGGUUCGAGUCCUGUAUGGAACG	≤ 0.5
GUUCCGUUGGCGUUAUGGUAACGCGUCUCCCUCCUAAGGAGUAGACUGCGGGUUCGUGUCCCGUACGGAUCG	≤ 0.5
GUUCCGUUGGCGUUAUGGUAACGCGUCUCCCUCCUAAGGUGAAGACUGCGGGUUCGAGUCCCGUACAGAACG	0.539
GUUCCGUUGGCGUUAUGGUAACGCGUCUCCCUCCUAAGGAGAAGUCUGCGGGUUCGAGUCCCGUACGGCACG	0.539
GUUCCGUUGGCGUUAUGGUAACGCGUCUCCCUCCUAUGGAGAAGACUGCGGGUUCGAGUCGUGUACGGAACG	≤ 0.5
GUUCCGUUGGCGUUAUGGUAGCGCGUCUCCCUCCUAAGCAGAAGGCUGCGGGCUCGAGUCCUGUACGGAACG	≤ 0.5
GUUCCGUUGGCGUUAUGGUAACGCGUCUCCCUCCUAAGGUGAAGACUGCGGGUUCGAGUCCCGUACGGUACG	0.592
GUUCCGUUGGCGUUAUGGUACCGCGUCUUCCUCCUAAGGAGAAGACUGCGGGUUCGAGUCCCGUACGGAACG	0.538
GUUCCGUUGGCGUUAUGGUUACGCGUCUCCCUCCUAAGGAGGAGACUGCGGGUUCGAGUCCCGUCCGGCGCG	≤ 0.5
GUUCCGUUGGCGUUAUGGUAACGCGUCUCCCUCCUUAGGAAAAGACUGGGGGUUCGAGUCCCGUACGGAACG	≤ 0.5
GUUCCGUUGGCGUUAUGGUAACGCGUCUCCCUCCUUAGGAGAAGACUGCGGGUUCGAGUCCCAUACGGAACG	0.533
GUUCCGUUGGCGUUAUGGUAACGCGUCUCCCUCCUGAGGGGAAGACUGCGGGUUCGAGUCCCGUUCGGAACG	≤ 0.5
GUUCCGUUGGCGUUAUGGUAGCGCGUCUCCCUCCUAAGCAGAAGGCUGCUGGCUCGAGUCCCGUACGGAACG	≤ 0.5
GUUCCGUUGGCGUUAUGGUAACGCGUCUCCCUCCUAAGGAGAGGACUGCGGGUUCGAGUCCUGUACGGAACG	≤ 0.5
GUUCCGUUGGCGUUAUGGUAGCGCGUCUCCCUCCUAAGGAGAAGACUGCGGGUUCGAGUCCCGUACGGACCG	0.543
GUUCCGUUGGCGUUAUGGUAACGCGUCUCCCUCCUAAGGCGAAGACUGCGGGUUCGCGUCCCGUACGGAACG	≤ 0.5

Reference: the RNAGym collection of RNA variant scans (doi:10.1126/science.aae0568)
